Measurements as given in ChEMBL document CHEMBL4052686, “Synthesis and antibacterial activity of 5-methylphenanthridium derivatives as FtsZ inhibitors” (2017).
The source made the active and inactive calls. The calls are words filed in the database; no cut-off is given here.

Legend:
[1] = system: Staphylococcus aureus; assay: Antibacterial activity against penicillin-susceptible Staphylococcus aureus ATCC 25923 incubated for 24 hrs by tube-dilution method; format: functional; conditions: ATCC 25923, 24 h
How it was run: (§1)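 MIC by tube dilution per NCCLS; B. subtilis ATCC9372, E. coli ATCC25922, P. aeruginosa ATCC27853 and S. aureus ATCC25923 are penicillin-susceptible strains.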

[2] = system: Bacillus subtilis; assay: Inhibition of FtsZ in penicillin-susceptible Bacillus subtilis ATCC 9372 assessed as lowest drug concentration causing inhibition of cell division incubated for 5 hrs by phase-contrast light microscopy
How it was run: (§2)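 Cell division inhibition judged from bacterial cell morphology under phase-contrast light microscopy, scored as lowest concentration altering division; penicillin-susceptible strains B. subtilis ATCC9372, E. coli ATCC25922, P. aeruginosa ATCC27853, S. aureus ATCC25923.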

[3] = system: Pseudomonas aeruginosa; assay: Inhibition of FtsZ in penicillin-susceptible Pseudomonas aeruginosa ATCC 27853 assessed as lowest drug concentration causing inhibition of cell division incubated for 5 hrs by phase-contrast light microscopy; how it was run: as §2
[4] = system: Pseudomonas aeruginosa; assay: Antibacterial activity against penicillin-susceptible Pseudomonas aeruginosa ATCC 27853 incubated for 24 hrs by tube-dilution method; format: functional; conditions: ATCC 27853, 24 h; how it was run: as §1
[5] = organism: Sus scrofa; assay: Inhibition of porcine tubulin polymerisation at 256 ug/ml by fluorescence microscopy
How it was run: (§3)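 Polymerisation of mammalian tubulin followed with a commercial tubulin assay kit using a fluorescent reporter; compounds tested at 32 µg/mL or 256 µg/mL, paclitaxel as positive control.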

[6] = system: Escherichia coli; assay: Antibacterial activity against penicillin-susceptible Escherichia coli ATCC 25922 incubated for 24 hrs by tube-dilution method; format: functional; conditions: ATCC 25922, 24 h; how it was run: as §1
[7] = system: Staphylococcus aureus; assay: Antibacterial activity against […] Staphylococcus aureus ATCC 29213 incubated for 24 hrs by tube-dilution method; format: functional; conditions: ATCC 29213, 24 h
How it was run: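 Broth tube-dilution MIC run as NCCLS recommends, against the […] S. aureus strain ATCC29213.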

[8] = system: Escherichia coli; assay: Inhibition of FtsZ in penicillin-susceptible Escherichia coli ATCC 25922 assessed as lowest drug concentration causing inhibition of cell division incubated for 5 hrs by phase-contrast light microscopy; how it was run: as §2
[9] = system: Staphylococcus aureus; assay: Antibacterial activity against penicillin-resistant Staphylococcus aureus clinical isolates incubated for 24 hrs by tube-dilution method; format: functional
[10] = system: Streptococcus pyogenes; assay: Antibacterial activity against penicillin-resistant Streptococcus pyogenes clinical isolates incubated for 24 hrs by tube-dilution method; format: functional
[11] = system: Bacillus subtilis; assay: Antibacterial activity against penicillin-susceptible Bacillus subtilis ATCC 9372 incubated for 24 hrs by tube-dilution method; format: functional; conditions: ATCC 9372, 24 h; how it was run: as §1
[12] = system: Streptococcus pyogenes; assay: Antibacterial activity against penicillin-susceptible Streptococcus pyogenes clinical isolates incubated for 24 hrs by tube-dilution method; format: functional
[13] = organism: Sus scrofa; assay: Induction of porcine tubulin polymerisation at 2 times MIC for penicillin-resistant Staphylococcus aureus by fluorescence microscopy
How it was run: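 Polymerisation of mammalian tubulin measured with a commercial tubulin assay kit, read by fluorescence of the kit reporter, with paclitaxel as the positive control for enhanced polymerisation.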

[14] = system: Staphylococcus aureus; assay: Inhibition of FtsZ in penicillin-susceptible Staphylococcus aureus ATCC 25923 assessed as lowest drug concentration causing inhibition of cell division incubated for 5 hrs by phase-contrast light microscopy; how it was run: as §2
[15] = system: Staphylococcus epidermidis; assay: Antibacterial activity against penicillin-resistant Staphylococcus epidermidis clinical isolates incubated for 24 hrs by tube-dilution method; format: functional
[16] = system: Bacillus subtilis; assay: Potency index, ratio of MIC for sanguinarine to MIC for test compound against penicillin-susceptible Bacillus subtilis ATCC 9372 incubated for 24 hrs by tube-dilution method; format: functional
[17] = system: Streptococcus pyogenes; assay: Potency index, ratio of MIC for oxacillin sodium to MIC for test compound against penicillin-susceptible Streptococcus pyogenes clinical isolates incubated for 24 hrs by tube-dilution method; format: functional
[18] = system: Streptococcus pyogenes; assay: Potency index, ratio of MIC for sanguinarine to MIC for test compound against penicillin-susceptible Streptococcus pyogenes clinical isolates incubated for 24 hrs by tube-dilution method; format: functional
[19] = organism: Sus scrofa; assay: Inhibition of porcine tubulin polymerisation at 32 ug/ml by fluorescence microscopy; how it was run: as §3
[20] = system: Bacillus subtilis; assay: Potency index, ratio of MIC for oxacillin sodium to MIC for test compound against penicillin-susceptible Bacillus subtilis ATCC 9372 incubated for 24 hrs by tube-dilution method; format: functional
[21] = system: Bacillus subtilis; assay: Potency index, ratio of MIC for curcumin to MIC for test compound against penicillin-susceptible Bacillus subtilis ATCC 9372 incubated for 24 hrs by tube-dilution method; format: functional
[22] = system: Bacillus subtilis; assay: Potency index, ratio of MIC for ciprofloxaxin to MIC for test compound against penicillin-susceptible Bacillus subtilis ATCC 9372 incubated for 24 hrs by tube-dilution method; format: functional
[23] = system: Staphylococcus aureus; assay: Potency index, ratio of MIC for oxacillin sodium to MIC for test compound against […] Staphylococcus aureus ATCC 29213 incubated for 24 hrs by tube-dilution method; format: functional
[24] = system: Staphylococcus aureus; assay: Potency index, ratio of MIC for curcumin to MIC for test compound against […] Staphylococcus aureus ATCC 29213 incubated for 24 hrs by tube-dilution method; format: functional

Row | SMILES | MIC [1] [µg/mL] | MIC [2] [µg/mL] | MIC [3] [µg/mL] | MIC [4] [µg/mL] | MIC [6] [µg/mL] | MIC [7] [µg/mL] | MIC [8] [µg/mL] | MIC [9] [µg/mL] | MIC [10] [µg/mL] | MIC [11] [µg/mL] | MIC [12] [µg/mL] | Activity [13] | MIC [14] [µg/mL] | MIC [15] [µg/mL] | other results
1 | C[n+]1cc2ccccc2c2cc(OC(F)(F)F)ccc21.[Cl-] | 128 | 64 | > 128 | > 128 | > 128 | > 128 | > 128 | 128 | 128 | 128 | 128 | inactive | 128 | 128 | inhibition [5]: Active
2 | CC(C)c1cccc2c3ccccc3c[n+](C)c12.[Cl-] | 8 | 4 | > 128 | > 128 | > 128 | 64 | > 128 | 16 | 8 | 4 | 4 | inactive | 8 | 64 | Ratio [16]: 2; Ratio [17]: 4; Ratio [18]: 2; inhibition [19]: Active; Ratio [20]: 2; Ratio [21]: 8; Ratio [22]: 2
3 | CSc1cccc2c3ccccc3c[n+](C)c12.[Cl-] | 16 | 8 | > 128 | > 128 | > 128 | 16 | 128 | 8 | 8 | 8 | 8 | inactive | 16 | > 128 | Ratio [23]: 8; Ratio [24]: 8
